Experimental data taken from ChEMBL document CHEMBL3091455, “Dimethylaminopyridine derivatives of lupane triterpenoids cause mitochondrial disruption and induce the permeability transition” (Bioorg Med Chem, 2013).
Activity calls are given as the source filed them. No cut-off for these calls is given here.

Tests used:
Rattus norvegicus [1] = species: Rattus norvegicus; experiment: Effect on electron transport protein complex 2 in Wistar-Han rat liver mitochondria using succinate as substrate assessed as phosphorylative lag phase at 6 ug/mg relative to control
How it was run: (§1)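 Membrane potential recorded by TPP⁺ electrode, 1 mg rat liver mitochondria, 30 °C, pH 7.2 sucrose/KCl medium with 3 μM TPP⁺. Compound (3 or 6 µg/mg protein) given 1 min before glutamate/malate (5/2.5 mM) or succinate (5 mM) + 3 µM rotenone. Lag phase follows the ADP pulse (125 nmol/mg protein).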

Rattus norvegicus [2] = species: Rattus norvegicus; experiment: Effect on electron transport protein complex 1 in Wistar-Han rat liver mitochondria using glutamate/malate as substrate assessed as ADP-induced depolarization at 6 ug/mg relative to control
Rattus norvegicus [3] = species: Rattus norvegicus; experiment: Effect on electron transport protein complex 1 in Wistar-Han rat liver mitochondria using glutamate/malate as substrate assessed as ADP-induced depolarization at 3 ug/mg relative to control
MCF7 = experiment: Induction of mitochondrial depolarization in human estrogen-sensitive MCF7 cells at 1 ug/ml after 48 hrs by MitoTracker Red staining; assay type: functional, cell-based
How it was run: (§2)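 Cells grown in DMEM with 10% FBS at 37 °C, 5% CO₂, seeded on coverslips, attached 24 h. Then 1 µg/ml compound for 48 h. MitoTracker Red CMXRos 7.3 nM added for the final 30 min. Cells fixed in cold methanol at −20 °C overnight and imaged by epifluorescence with a 63× objective. Three independent experiments.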

BJ = experiment: Induction of mitochondrial depolarization in human BJ cells at 1 ug/ml after 48 hrs by MitoTracker Red staining; assay type: cell-based
How it was run: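 BJ normal human fibroblasts grown as monolayers in DMEM with 10% FBS, 37 °C, 5% CO2. Seeded on glass coverslips, attached 24 h, then exposed to compound (1 µg/ml) for 48 h. MitoTracker Red CMXRos (7.3 nM) added 30 min before end at 37 °C in dark. Methanol-fixed at -20 °C overnight, imaged by epifluorescence (63× objective). Three independent experiments.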

Rattus norvegicus [4] = species: Rattus norvegicus; experiment: Effect on electron transport protein complex 1 in Wistar-Han rat liver mitochondria using glutamate/malate as substrate assessed as phosphorylative lag phase at 3 ug/mg relative to control; how it was run: as §1
Hs-578T = experiment: Induction of mitochondrial depolarization in human estrogen-insensitive Hs578T cells at 1 ug/ml after 48 hrs by MitoTracker Red staining; assay type: functional, cell-based; how it was run: as §2
Rattus norvegicus [5] = species: Rattus norvegicus; experiment: Effect on electron transport protein complex 1 in Wistar-Han rat liver mitochondria using glutamate/malate as substrate assessed as phosphorylative lag phase at 6 ug/mg relative to control; how it was run: as §1
Rattus norvegicus [6] = species: Rattus norvegicus; experiment: Inhibition of electron transport protein complex 1/2 in Wistar-Han rat liver mitochondria using glutamate/malate and succinate as substrate assessed as increase of state 3 and 4 mitochondrial oxygen consumption at 3 to 6 ug/mg
How it was run: (§3)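 Compound (3 or 6 µg/mg protein) preincubated 1 min, then 10 mM glutamate/5 mM malate or 5 mM succinate + 3 µM rotenone. ADP 187.5 nmol/mg protein; oligomycin 1 µg; FCCP 1 µM. RCR = state 3/state 4; ADP/O per Chance and Williams. Expressed as % control, means ± SEM, three preparations.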

Rattus norvegicus [7] = species: Rattus norvegicus; experiment: Effect on electron transport protein complex 2 in Wistar-Han rat liver mitochondria using succinate as substrate assessed as ADP-induced depolarization at 3 ug/mg relative to control
Rattus norvegicus [8] = species: Rattus norvegicus; experiment: Effect on electron transport protein complex 1 in Wistar-Han rat liver mitochondria using glutamate/malate as substrate assessed as mitochondrial transmembrane electric potential at 3 ug/mg relative to control
Rattus norvegicus [9] = species: Rattus norvegicus; experiment: Effect on electron transport protein complex 2 in Wistar-Han rat liver mitochondria using succinate as substrate assessed as phosphorylative lag phase at 3 ug/mg relative to control; how it was run: as §1
Rattus norvegicus [10] = species: Rattus norvegicus; experiment: Effect on electron transport protein complex 2 in Wistar-Han rat liver mitochondria using succinate as substrate assessed as mitochondrial transmembrane electric potential at 3 ug/mg relative to control
Rattus norvegicus [11] = species: Rattus norvegicus; experiment: Effect on electron transport protein complex 1 in Wistar-Han rat liver mitochondria using glutamate/malate as substrate assessed as mitochondrial transmembrane electric potential at 6 ug/mg relative to control
Rattus norvegicus [12] = species: Rattus norvegicus; experiment: Inhibition of electron transport protein complex 1/2 in Wistar-Han rat liver mitochondria using glutamate/malate and succinate as substrate assessed as decrease of respiratory control ratio at 6 ug/mg; how it was run: as §3
Rattus norvegicus [13] = species: Rattus norvegicus; experiment: Effect on electron transport protein complex 2 in Wistar-Han rat liver mitochondria using succinate as substrate assessed as mitochondrial transmembrane electric potential at 6 ug/mg relative to control
Rattus norvegicus [14] = species: Rattus norvegicus; experiment: Effect on electron transport protein complex 2 in Wistar-Han rat liver mitochondria using succinate as substrate assessed as ADP-induced depolarization at 6 ug/mg relative to control
Rattus norvegicus [15] = species: Rattus norvegicus; experiment: Effect on calcium-induced mitochondrial swelling in Wistar-Han rat liver mitochondria assessed as mitochondrial transmembrane electric potential after 2 mins; assay type: functional
How it was run: (§4)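 TPP⁺ electrode, 30 °C, 1 mg rat liver mitochondria in 1 ml 200 mM sucrose, 10 mM Tris-MOPS pH 7.2, 10 µM EGTA, 1 mM KH₂PO₄, 3 µM rotenone, 3 µM TPP⁺. Compound incubated with mitochondria 2 min (legend), then 5 mM succinate. Calcium 30–60 nmol pulses, depending on preparation. Controls: 1 µM cyclosporin A pre-incubated; FCCP.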

Rattus norvegicus [16] = species: Rattus norvegicus; experiment: Inhibition of electron transport protein complex 1/2 in Wistar-Han rat liver mitochondria using glutamate/malate and succinate as substrate assessed as increase of passive flux of protons through mitochondrial inner membrane at 3 to 6 ug/mg
Rattus norvegicus [17] = species: Rattus norvegicus; experiment: Inhibition of electron transport protein complex 1/2 in Wistar-Han rat liver mitochondria using glutamate/malate and succinate as substrate assessed as decrease of FCCP-induced respiration at 3 to 6 ug/mg; how it was run: as §3
Rattus norvegicus [18] = species: Rattus norvegicus; experiment: Increase of calcium-induced mitochondrial permeability transition in Wistar-Han rat liver mitochondria assessed as mitochondrial transmembrane electric potential after 2 mins; assay type: functional; how it was run: as §4
Rattus norvegicus [19] = species: Rattus norvegicus; experiment: Inhibition of electron transport protein complex 1/2 in Wistar-Han rat liver mitochondria using glutamate/malate and succinate as substrate assessed as decrease of ADP/O ratio at 3 to 6 ug/mg; how it was run: as §3

Activity (Rattus norvegicus [1]) [%] | Activity (Rattus norvegicus [7]) [%] | Activity (Rattus norvegicus [9]) [%] | Activity (Rattus norvegicus [10]) [mV] | Activity (Rattus norvegicus [13]) [mV] | Activity (Rattus norvegicus [14]) [%] | Structure (SMILES) | Activity (Rattus norvegicus [2]) [%] | Activity (Rattus norvegicus [3]) [%] | Activity (MCF7) | Activity (BJ) | Activity (Rattus norvegicus [4]) [%] | Activity (Hs-578T) | Activity (Rattus norvegicus [5]) [%] | inhibition (Rattus norvegicus [6]) | Activity (Rattus norvegicus [8]) [mV] | Activity (Rattus norvegicus [11]) [mV] | inhibition (Rattus norvegicus [12]) | Activity (Rattus norvegicus [15]) | Activity (Rattus norvegicus [18]) | further results
57 | 22.4 | 40.3 | 228 | 228 | 13.8 | C=C(C[n+]1ccc(N(C)C)cc1)[C@@H]1CC[C@]2(C(=O)O)CC[C@]3(C)[C@H](CC[C@@H]4[C@@]5(C)CC[C@H](O)C(C)(C)[C@@H]5CC[C@]43C)[C@@H]12.[Br-] | 13.5 | 19.5 | inactive | Non-toxic | 51 | inactive | 63.3 | inactive | 229 | 229 | Active |  |  | 
45.5 | 30.3 | 36 | 232 | 228 | 27.8 | C=C(C[n+]1ccc(N(C)C)cc1)[C@@H]1CC[C@]2(COC(=O)C[n+]3ccc(N(C)C)cc3)CC[C@]3(C)[C@H](CC[C@@H]4[C@@]5(C)CC[C@H](OC(=O)C[n+]6ccc(N(C)C)cc6)C(C)(C)[C@@H]5CC[C@]43C)[C@@H]12.[Br-].[Br-].[Br-] | 14.6 | 18.5 | Active | Toxic | 42.8 | Active | 46.5 | inactive | 225 | 226 | Active | inactive | Active | 
42 | 28.5 | 39 | 226 | 224 | 27.8 | C=C(C)[C@@H]1CC[C@]2(COC(=O)C[n+]3ccc(N(C)C)cc3)CC[C@]3(C)[C@H](CC[C@@H]4[C@@]5(C)CC[C@H](O)C(C)(C)[C@@H]5CC[C@]43C)[C@@H]12 | 22.6 | 22.5 |  |  | 28.8 |  | 31 | Active | 225 | 225 |  | inactive | Active | inhibition (Rattus norvegicus [19]): Active

Structure (SMILES) | Activity (Rattus norvegicus [1]) [%] | Activity (Rattus norvegicus [7]) [%] | Activity (Rattus norvegicus [9]) [%] | Activity (Rattus norvegicus [10]) [mV] | Activity (Rattus norvegicus [13]) [mV] | Activity (Rattus norvegicus [14]) [%] | Activity (Rattus norvegicus [2]) [%] | Activity (Rattus norvegicus [3]) [%] | Activity (MCF7) | Activity (BJ) | Activity (Rattus norvegicus [4]) [%] | Activity (Hs-578T) | Activity (Rattus norvegicus [5]) [%] | inhibition (Rattus norvegicus [6]) | Activity (Rattus norvegicus [8]) [mV] | Activity (Rattus norvegicus [11]) [mV] | inhibition (Rattus norvegicus [12]) | Activity (Rattus norvegicus [15]) | Activity (Rattus norvegicus [18]) | further results
C=C(C)[C@@H]1CC[C@]2(COC(=O)C[n+]3ccc(N(C)C)cc3)CC[C@]3(C)[C@H](CC[C@@H]4[C@@]5(C)CC[C@H](OC(=O)C[n+]6ccc(N(C)C)cc6)C(C)(C)[C@@H]5CC[C@]43C)[C@@H]12.[Br-].[Br-] | 40 | 30.6 | 38.3 | 232 | 229 | 27.7 | 20.3 | 23.4 | Active | Toxic | 36.8 | Active | 46 |  | 225 | 225 |  | inactive | Active | inhibition (Rattus norvegicus [16]): Active; inhibition (Rattus norvegicus [17]): Active
C=C(C)[C@@H]1CC[C@]2(CO)CC[C@]3(C)[C@H](CC[C@@H]4[C@@]5(C)CC[C@H](OC(=O)C[n+]6ccc(N(C)C)cc6)C(C)(C)[C@@H]5CC[C@]43C)[C@@H]12.[Cl-] | 53 | 36.2 | 38 | 232 | 228 | 29.9 | 23.5 | 26.5 | Active | Toxic | 27.8 | Active | 45 | inactive | 222 | 222 |  | inactive | Active | 
